Reference: ChEMBL document CHEMBL1145810, “Synthesis and complement inhibitory activity of B/C/D-ring analogues of the fungal metabolite 6,7-diformyl-3',4',4a',5',6',7',8',8a'-octahydro-4,6',7'-trihydroxy- 2',5',5',8a'-tetramethylspiro[1'(2'H)-naphthalene-2(3H)-benzofuran]” (J Med Chem, 2003)

Columns and labels:
[1] = Inhibitory activity against proteolytic release of C3a in activated human serum was determined; format: functional
How it was run: (§1)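 Human serum (73% of final volume) equilibrated with a range of compound concentrations dissolved in 0.10 M HEPES, 0.15 M NaCl, pH 7.4. Serum then activated with heat-aggregated IgG, and C5a[desArg] and C3a[desArg] quantified. Fractional inhibition taken relative to the no-compound sample and to the background level without aggregated IgG. n = 3 (one compound n = 2).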

[2] = Inhibitory activity against proteolytic release of C5a in activated human serum was determined; format: functional; how it was run: as §1
[3] = species on record: Homo sapiens; assay: Ability to inhibit complement-mediated erythrocyte lysis (hemolysis) in human serum; format: functional, organism-based
How it was run: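 Antibody-sensitized sheep erythrocytes incubated with compound and diluted human serum, 60 min at 37 °C. Cells pelleted by centrifugation; released hemoglobin read at 410 nm in supernatant. Each sample paired with a serum-free control for complement-independent lysis, which was subtracted. Fractional inhibition taken relative to the no-compound sample.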

[4] = species on record: Oryctolagus cuniculus; assay: Ability to inhibit lysis of rabbit erythrocytes by the alternative complement pathway was determined; format: functional, organism-based
How it was run: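 Alternative-pathway hemolysis of rabbit erythrocytes. Cells incubated with compound and human serum for 60 min at 37 °C. Supernatant hemoglobin read at 410 nm after centrifugation. Serum-free background was subtracted and inhibition taken relative to the no-compound sample.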

Row | IC50 [1] | IC50 [2] | IC50 [4] | SMILES | IC50 [3]
1 |  |  | 1900 µM | COc1cc(C=O)c(C(=O)O)c2c1CC1(CCCCC1)O2 | 1700 µM
2 |  |  | 1200 µM | COc1cc(C(=O)O)c(C(=O)O)c2c1CC1(CCCCC1)O2 | 800 µM
3 | 22000 µM | 5000 µM | 2200 µM | COc1ccc(C(=O)O)c2c1CC1(CCCCC1)O2 | 1300 µM
4 | 13000 µM | 8000 µM |  | COc1ccc(C=O)c2c1CC1(CCCCC1)O2 | 
5 |  |  | 3500 µM | COc1cc(C(=O)O)cc(O)c1CC1=CCCCC1 | 820 µM
6 |  | 500 µM | 730 µM | COc1cc(C(=O)O)c(C=O)c2c1CC1(CCCCC1)O2 | 160 µM
7 |  |  | 3800 µM | O=C(O)c1cc(O)c2c(c1)OC1(CCCCC1)C2 | 1500 µM
8 |  | 3000 µM | 330 µM | C[C@@H]1CCC2C(C)(C)[C@H](O)[C@H](O)C[C@]2(C)C12Cc1c(O)cc(C(=O)O)c(C=O)c1O2 (stereo partly drawn) | 570 µM

Continued, compound first:

Row | SMILES | IC50 [1] | IC50 [2] | IC50 [4] | IC50 [3]
9 | COc1cc2c(c3c1CC1(CCCCC1)O3)C(=O)OC2 | 700 µM | 1300 µM |  | 
10 | O=C(O)c1ccc(O)c2c1OC1(CCCCC1)C2 |  |  |  | 3000 µM
11 | O=C(O)c1ccc(O)cc1O [2,4-DIHYDROXYBENZOIC ACID] |  | 22000 µM |  | 
12 | COc1ccc(C(=O)O)c(O)c1CC1=CCCCC1 |  |  |  | 2100 µM
13 | COc1cc(C(=O)O)cc2c1CC1(CCCCC1)O2 |  |  | 2200 µM | 530 µM
14 | O=C(O)c1ccccc1O [SALICYLIC ACID] |  | 21000 µM |  | 
